According to publication PMC7398576 (Oncogene, 2020):

How the values were obtained:
[1] = target: T1, p53 (Homo sapiens, UniProt P04637); experiment: Biotinylated oligonucleotide pull down assay, p53 western blot; assay type: biochemical; conditions: for Inhibition of p53 DNA binding in oligonucleotide pull down: full-length p53
In short: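 Pull-down: p53 (~0.1 μl E. coli lysate, 100 ng) with 2 μg poly(dI-dC) and 100 ng biotinylated duplex oligo carrying the p53 site, in Tris pH7.2/150 mM NaCl DNA-binding buffer, 30 min at 4 °C. Captured on streptavidin magnetic beads 30 min at 4 °C, washed three times, boiled, p53 western blot. Pre-treated bead-bound FLAG-p53: 10 μM, 30 min, washed 3 min or 3 h, FLAG-peptide eluted.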

[2] = target: full-length luciferase (Photinus pyralis, UniProt P08659); experiment: Full-length luciferase activity; assay type: biochemical, Firefly
[3] = target: zinc finger proteins (ZF1-Nluc/ZF2-Cluc complementation) (Photinus pyralis, UniProt P08659, D436G/I423L/L530R); experiment: ZF1-Nluc/ZF2-Cluc complementation in the absence of p53; assay type: biochemical
[4] = target: T1, p53; experiment: In vitro oligomer formation of HA-p53 and FLAG-p53; assay type: biochemical
[5] = target: T2, TCF1 (Homo sapiens, UniProt P36402); experiment: Biotinylated oligonucleotide pull down assay, FLAG-TCF1; assay type: biochemical
T2 sequence (P36402 whole entry): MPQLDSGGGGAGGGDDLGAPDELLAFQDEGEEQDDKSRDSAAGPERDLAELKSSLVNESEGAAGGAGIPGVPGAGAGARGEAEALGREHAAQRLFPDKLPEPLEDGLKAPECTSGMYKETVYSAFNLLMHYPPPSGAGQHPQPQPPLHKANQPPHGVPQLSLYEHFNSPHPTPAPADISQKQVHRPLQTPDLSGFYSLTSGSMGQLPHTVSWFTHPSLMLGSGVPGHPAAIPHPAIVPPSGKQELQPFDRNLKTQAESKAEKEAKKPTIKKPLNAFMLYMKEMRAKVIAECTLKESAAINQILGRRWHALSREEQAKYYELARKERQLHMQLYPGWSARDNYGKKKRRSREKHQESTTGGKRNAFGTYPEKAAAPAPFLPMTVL

[6] = system: Primary mouse thymocytes; experiment: Primary mouse thymocytes, radiation-induced apoptosis and viability; assay type: cell-based
[7] = system: p53 target genes (p21, MDM2, PUMA) in U2OS cells; experiment: Western blot / RT-PCR of p53 level and target genes in U2OS cells; assay type: cell-based, human
[8] = target: T1, p53; experiment: p53-responsive luciferase reporter assay in transfected H1299 cells; assay type: cell-based; conditions: 6 h treatment
In short: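 H1299 cells (p53-null; 50,000/well) transfected 24 h by lipofection with 20 ng BP100-luciferase reporter, 5 ng CMV-lacZ and 0.2 ng CMV-p53. Then 6 h test compound. Activity expressed as luciferase/β-galactosidase ratio.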

[9] = system: Foxo1; experiment: Foxo1-responsive luciferase reporter assay in transfected H1299 cells; assay type: cell-based; conditions: 6 h treatment
In short: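 H1299 cells (50,000/well) lipofected for 24 h with 20 ng 3IRS-luciferase Foxo1 reporter, 5 ng CMV-lacZ and 10 ng CMV-Foxo1, then exposed to compound for 6 h. Readout: luciferase normalised to β-galactosidase activity.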

[10] = target: p53 (Homo sapiens, UniProt P04637, R175H); experiment: Glutaraldehyde crosslinking of p53 in H1299 extract; assay type: biochemical; conditions: 10 μM NSC194598
In short: (§1)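 H1299 cells transiently transfected with pcDNA3 FLAG-tagged wild-type or mutant p53 were lysed in HEPES buffer (50 mM HEPES pH 8.0, 5 mM EDTA, 150 mM NaCl, 0.5% NP-40, protease inhibitors) and spun to clear. Lysate was held with 10 μM test compound for 20 min at 23 °C. It was then crosslinked with 0.01–0.1% glutaraldehyde for 5 min at 23 °C and quenched with Tris-HCl pH 8.0 to 100 mM. Monomer, dimer and tetramer were read by western blot (FL393).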

[11] = target: T1, p53; experiment: as above; assay type: biochemical; conditions: 10 μM NSC194598
In short: as §1

[12] = target: p73β (Homo sapiens, UniProt O15350); experiment: ZF1-Nluc/ZF2-Cluc DNA-binding competition assay, p73β; assay type: biochemical; conditions: at low micromolar concentrations
Sequence of p73β (O15350 1-499 isoform O15350-2, species assumed): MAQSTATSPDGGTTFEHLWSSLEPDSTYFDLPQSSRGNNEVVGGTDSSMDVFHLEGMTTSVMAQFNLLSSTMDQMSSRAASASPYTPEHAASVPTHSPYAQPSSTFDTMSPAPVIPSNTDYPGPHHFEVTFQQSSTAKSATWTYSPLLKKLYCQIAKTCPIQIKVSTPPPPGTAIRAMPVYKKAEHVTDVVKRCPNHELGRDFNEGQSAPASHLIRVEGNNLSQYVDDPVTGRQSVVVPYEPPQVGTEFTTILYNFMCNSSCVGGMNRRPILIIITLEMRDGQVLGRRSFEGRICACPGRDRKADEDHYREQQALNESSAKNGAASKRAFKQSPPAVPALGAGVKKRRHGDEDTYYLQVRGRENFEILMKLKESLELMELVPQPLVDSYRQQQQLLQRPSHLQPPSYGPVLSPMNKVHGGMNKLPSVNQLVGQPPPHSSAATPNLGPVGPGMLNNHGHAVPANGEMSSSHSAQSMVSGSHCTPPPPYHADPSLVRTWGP

[13] = system: MDM2-mediated ubiquitination of p53; experiment: In vivo ubiquitination assay in H1299 cells; assay type: cell-based; conditions: H1299, 5 h treatment
In short: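 H1299 cells co-transfected (PEI, 36 h) with 2 μg His6-ubiquitin, 0.2 μg p53 and 2 μg MDM2 plasmids, then treated 5 h. Lysed in 6 M guanidinium buffer, bound to Ni-NTA 16 h at 23 °C, washed with urea buffers (pH8.0 then 6.3). Imidazole/SDS elution 20 min at 23 °C, DO-1 western blot.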

[14] = target: T1, p53; experiment: Trypsin digestion sensitivity of p53; assay type: biochemical
[15] = target: FLAG-p53-94-312 DNA-binding domain (Homo sapiens, UniProt P04637); experiment: Differential scanning fluorimetry; conditions: 100 μM compound, 4.5 μM protein
In short: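 FLAG-p53 94–312 expressed in E. coli (pET-28b), purified on M2 beads and FLAG-peptide eluted. DSF with 4.5 μM protein, 100 μM test compound and 5× SYPRO Orange in 50 mM HEPES pH7.4, 150 mM NaCl, 2 mM DTT, 2% DMSO. Heated 25→95 °C at 1 °C/min, read every 0.5 °C at 610 nm, quadruplicate. ΔTm taken against DMSO wells.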

[16] = system: H1299-p53-A138V cells; experiment: Western blot in H1299-p53-A138V temperature-sensitive cells; assay type: cell-based; conditions: activated at 32 °C, 8 h
In short: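 H1299 (p53-null) cells stably carrying temperature-sensitive p53-A138V were grown in DMEM with 10% FBS. They were kept at 39 °C or shifted to 32 °C with test compound for 8 h. Cells were lysed in 50 mM Tris-HCl pH 8.0, 5 mM EDTA, 150 mM NaCl, 0.5% NP-40 and protease inhibitors. p53 and target genes were resolved by SDS-PAGE and western blot.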

[17] = target: E2F1 (Homo sapiens, UniProt Q01094); experiment: ChIP of E2F1-ER fusion protein; assay type: cell-based; conditions: tamoxifen-regulated E2F1-ER fusion protein
Sequence of E2F1 (Q01094 whole entry, the tested form may be a part): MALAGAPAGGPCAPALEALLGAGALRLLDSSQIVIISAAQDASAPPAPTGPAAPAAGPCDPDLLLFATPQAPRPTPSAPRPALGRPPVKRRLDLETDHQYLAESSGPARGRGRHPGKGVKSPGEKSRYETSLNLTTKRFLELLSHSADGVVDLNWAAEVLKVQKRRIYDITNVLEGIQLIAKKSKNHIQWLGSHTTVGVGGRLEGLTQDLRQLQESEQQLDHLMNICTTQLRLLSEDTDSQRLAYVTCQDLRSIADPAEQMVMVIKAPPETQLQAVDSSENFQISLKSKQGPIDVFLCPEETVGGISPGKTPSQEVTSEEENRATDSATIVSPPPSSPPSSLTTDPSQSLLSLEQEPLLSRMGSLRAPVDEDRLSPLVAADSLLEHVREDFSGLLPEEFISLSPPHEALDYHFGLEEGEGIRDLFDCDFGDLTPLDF
In short: (§2)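 ChIP by standard procedure, read by SYBR Green real-time PCR of target promoters. Antibodies: anti-HA tag (C29F4) for p63, p73 and c-MYC; KH95 for E2F1.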

[18] = target: T1, p53; experiment: ZF1-Nluc/ZF2-Cluc DNA-binding competition assay; assay type: biochemical; conditions: at low micromolar concentrations
[19] = system: C57BL/6 mice; experiment: Radiation toxicity in mice; assay type: in vivo, mouse
[20] = target: p63γ (Homo sapiens, UniProt Q9H3D4); experiment: ZF1-Nluc/ZF2-Cluc DNA-binding competition assay, p63γ; assay type: biochemical; conditions: at low micromolar concentrations
Sequence of p63γ (Q9H3D4 40-487 isoform Q9H3D4-5 limits assumed): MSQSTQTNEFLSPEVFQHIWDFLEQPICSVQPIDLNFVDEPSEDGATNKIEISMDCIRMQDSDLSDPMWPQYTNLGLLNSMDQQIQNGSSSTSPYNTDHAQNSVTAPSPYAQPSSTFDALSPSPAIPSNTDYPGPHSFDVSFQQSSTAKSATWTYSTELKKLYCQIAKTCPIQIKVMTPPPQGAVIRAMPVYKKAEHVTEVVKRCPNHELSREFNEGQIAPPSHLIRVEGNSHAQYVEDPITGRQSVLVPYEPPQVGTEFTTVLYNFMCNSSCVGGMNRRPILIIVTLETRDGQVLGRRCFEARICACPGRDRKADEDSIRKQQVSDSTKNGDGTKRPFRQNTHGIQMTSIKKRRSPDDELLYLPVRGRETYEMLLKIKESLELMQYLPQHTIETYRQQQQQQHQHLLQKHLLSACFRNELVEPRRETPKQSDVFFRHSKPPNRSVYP

[21] = target: p73β-A156I (Homo sapiens, UniProt O15350, A156I); experiment: ChIP of p73β-A156I temperature-sensitive mutant; assay type: cell-based; conditions: 32 °C
Sequence of p73β-A156I (O15350 1-499 isoform O15350-2 A156I): as the sequence (O15350 1-499 isoform O15350-2, species assumed) above, with A156I counted along it
In short: as §2

[22] = system: RET oncogene; conditions: cited from earlier work
[23] = target: p53-Cluc fusion protein (UniProt P04637+P08659, D436G/I423L/L530R); experiment: p53-Cluc luciferase fragment complementation DNA-binding assay; assay type: biochemical; conditions: read-out: IC50, inhibition of p53 sequence-specific DNA binding in vitro
In short: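 The cell-free reaction used crude E. coli BL21(DE3) extracts: ZF1-Nluc plus p53-Cluc, each expressed from pET-28b with 1 mM IPTG and 0.1 mM ZnCl2 at 18 °C for 18 h. DNA was 50 ng plasmid carrying 12 paired ZF1/p53 sites. Buffer was 100 mM potassium phosphate pH 7.8, 1 mM ZnCl2, 5% glycerol, 1 mM DTT. After 35 min at 32 °C, luciferin/ATP substrate was added, 10 min at 23 °C, then luminescence read. Three experiments.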

[24] = system: G-quadruplex DNA structures; conditions: cited from earlier work
[25] = target: TAF1 bromodomain 2 (aa 1501–1635) (Homo sapiens, UniProt P21675); experiment: Differential scanning fluorimetry; assay type: binding; conditions: 100 μM compound, 4.5 μM protein
Sequence of TAF1 bromodomain 2 (aa 1501–1635) (P21675 1522-1656): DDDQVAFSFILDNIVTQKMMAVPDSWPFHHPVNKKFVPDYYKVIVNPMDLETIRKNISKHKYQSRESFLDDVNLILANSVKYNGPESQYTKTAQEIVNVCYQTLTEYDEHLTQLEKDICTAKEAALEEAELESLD
In short: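 TAF1 second bromodomain (residues 1501–1635) purified by Ni-NTA and size exclusion. Thermal shift with 4.5 μM protein, 100 μM compound and 5× SYPRO Orange in HEPES pH7.4/150 mM NaCl/2 mM DTT/2% DMSO. Ramp 25–95 °C at 1 °C/min, fluorescence at 610 nm every 0.5 °C, four replicates. ΔTm relative to DMSO reference.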

[26] = system: HCT116-p53−/− cells; experiment: Western blot in HCT116-p53−/− cells; assay type: cell-based
[27] = target: p63γ-A167P (Homo sapiens, UniProt Q9H3D4, A206P); experiment: ChIP of p63γ-A167P temperature-sensitive mutant; assay type: cell-based; conditions: 32 °C
Sequence of p63γ-A167P (Q9H3D4 40-487 isoform Q9H3D4-5 A206P limits assumed): as the sequence (Q9H3D4 40-487 isoform Q9H3D4-5 limits assumed) above, with A167P counted along it
In short: as §2

[28] = target: T1, p53; experiment: ChIP of p53 at target promoters in U2OS cells; assay type: cell-based
In short: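 U2OS cells in DMEM/10% FBS, given test compound alone or with IR for 4 h. Chromatin immunoprecipitation with DO-1 anti-p53. Precipitated DNA quantified by SYBR Green real-time PCR with primers for the p21 and MDM2 promoters.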

[29] = target: T2, TCF1; experiment: TCF1-specific zinc finger competition assay; assay type: biochemical
[30] = target: c-Myc (Homo sapiens, UniProt P01106); experiment: ChIP of transiently expressed c-Myc; assay type: cell-based
Sequence of c-Myc (P01106 whole entry): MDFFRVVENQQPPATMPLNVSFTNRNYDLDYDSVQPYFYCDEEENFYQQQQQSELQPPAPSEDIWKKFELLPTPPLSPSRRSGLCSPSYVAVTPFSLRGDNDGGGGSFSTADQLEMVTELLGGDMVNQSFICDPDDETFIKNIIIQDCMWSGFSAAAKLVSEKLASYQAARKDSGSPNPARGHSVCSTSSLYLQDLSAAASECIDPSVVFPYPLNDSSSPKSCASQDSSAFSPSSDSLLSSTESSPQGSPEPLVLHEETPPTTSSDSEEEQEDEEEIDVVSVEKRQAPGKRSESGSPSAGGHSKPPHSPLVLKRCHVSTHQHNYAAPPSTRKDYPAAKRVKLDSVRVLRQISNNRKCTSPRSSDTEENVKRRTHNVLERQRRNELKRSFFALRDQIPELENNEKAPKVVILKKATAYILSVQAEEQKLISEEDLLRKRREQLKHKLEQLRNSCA
Sequence of c-Myc (P61244 whole entry partner): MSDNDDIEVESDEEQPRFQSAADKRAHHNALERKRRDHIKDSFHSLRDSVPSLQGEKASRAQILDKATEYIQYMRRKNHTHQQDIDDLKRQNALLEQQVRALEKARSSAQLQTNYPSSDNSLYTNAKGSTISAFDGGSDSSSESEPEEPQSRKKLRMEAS
In short: as §2

[31] = system: SJSA cells; experiment: Western blot in SJSA cells; assay type: cell-based; conditions: 5–20 μM
In short: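 SJSA cells (MDM2-amplified) were co-treated with the MDM2 inhibitor Nutlin and test compound for 32 h. Lysis was in NP-40/Tris buffer with protease inhibitors, followed by SDS-PAGE and western blot for p53 level and target-gene induction, including p21.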

[32] = U2OS, compound alone, 10, 20 μM

**Q.** Which “Inhibition of p53 DNA binding in oligonucleotide pull down” value [1] does the source give for `Cc1ccc(C(=O)Cn2c3c(sc2=N)CCCC3)cc1` [PFTα, Pifithrin-α, reference compound] here?
**A.** had no effect

**Q.** And the “Effect on activity of full-length luciferase” value [2]?
**A.** inhibited

**Q.** And the “Effect on ZF1-Nluc/ZF2-Cluc complementation readout” value [3]?
**A.** inhibited

**Q.** Which results are given for `[O-][n+]1c(CN2CCCCC2)nc2cccc3c2c1-c1ccccc1-3` [NSC194598]?
**A.** Oligomer formation of HA-p53 and FLAG-p53 [4]: did not inhibit oligomer formation; Inhibition of TCF1 DNA binding in oligonucleotide pull down [5]: did not inhibit; p53 level in irradiated thymocytes ([6]; 1 μM or higher, with IR): reduced p53 level; PARP and Caspase 3 cleavage after IR ([6]; 0.5–10 μM, 6 h, dose-dependent): blocked PARP and Caspase 3 cleavage; Thymocyte viability after IR (trypan blue exclusion) ([6]; 20 hours after 5 Gy IR, 5 μM): increased thymocyte viability; p53 level and cleaved PARP, compound alone ([6]; high concentrations, no IR): caused p53 accumulation; Thymocyte viability with compound alone (trypan blue exclusion) ([6]; no IR): did not lose viability; p21 induction after p53 activation by Nutlin and doxorubicin ([7]; MDM2 inhibitor Nutlin or doxorubicin): inhibited p21 induction; p21, MDM2, PUMA protein and mRNA expression ([7]; U2OS after irradiation): inhibition of p21, MDM2, PUMA protein and mRNA expression; p53 target gene expression, compound alone at 40 μM ([7]; U2OS, 40 μM): decline in p53 target gene expression; Decrease of MDM2/p53 ratio ([7]; U2OS, 4 h treatment): ~ 50%; p53 level and target genes p21 and MDM2, compound alone [7, 32]: caused p53 accumulation and upregulation of target genes p21 and MDM2; p53 mRNA level ([7]; compound alone): no increase in p53 mRNA level; γH2AX and p53 Ser15 phosphorylation (DNA damage) ([7]; compound alone): no increase of γH2AX or p53 Ser15 phosphorylation; p53 activation of p53-responsive luciferase reporter [8]: inhibited; Foxo1 activation of its luciferase reporter [9]: did not inhibit; Crosslinking pattern of R175H conformational mutant [10]: did not affect the crosslinking pattern; Crosslinking banding pattern of dimer and tetramer, wt p53 [11]: detected changes in the banding pattern; Inhibition of p73β DNA binding in competition assay [12]: inhibited; MDM2-mediated ubiquitination of p53 [13]: had no effect; p53 sensitivity to trypsin digestion [14]: did not change sensitivity to trypsin digestion; Increase in melting temperature (ΔTm) of FLAG-94-312 [15]: 0.5 °C; p21 induction and p53 level in H1299-p53-A138V [16]: inhibited p21 induction without changing p53 level; Inhibition of DNA binding of p53 DNA-binding domain (90–312) (pull down) ([1]; 2.5 μM NSC194598): still showed inhibition; Inhibition of DNA binding of p53 deletion mutant 1–360 (pull down) ([1]; 2.5 μM NSC194598): strongly inhibited; Inhibition of DNA binding of p53 deletion mutant 90–393 (pull down) ([1]; 2.5 μM NSC194598): strongly inhibited; DNA binding of compound-treated FLAG-p53 after short wash ([1]; 10 μM for 30 min, wash 3 min): did not bind DNA; DNA binding of compound-treated FLAG-p53 after extensive wash ([1]; 10 μM for 30 min, wash 3 h): regained DNA-binding activity; Inhibition of p53 DNA binding in oligonucleotide pull down [1]: inhibited p53 DNA binding; DNA binding of E2F1 (ChIP) [17]: did not inhibit; Inhibition of p53 DNA binding in competition assay [18]: inhibited; p53 or PARP cleavage in the thymus of treated animals (western blot) ([19]; data not shown): did not reveal increase of p53 or PARP cleavage; Body weight after irradiation ([19]; single i.p. injection of 80 μg, 8 Gy): did not prevent body weight loss; Survival after irradiation ([19]; single i.p. injection of 80 μg, 8 Gy, 40-day observation): statistically significant improvement in survival; Inhibition of p63γ DNA binding in competition assay [20]: inhibited; In vivo DNA binding by p73β-A156I (ChIP) [21]: inhibited; Transcription of RET oncogene [22]: inhibits the transcription of RET oncogene; IC50 [23]: 180 nM; Binding to G-quadruplex DNA structures [24]: binds G-quadruplex DNA structures; Effect on melting temperature of TAF1 bromodomain 2 [25]: did not affect; Induction of p21 and MDM2 in p53-null cells [26]: did not induce p21 and MDM2; In vivo DNA binding by p63γ-A167P (ChIP) [27]: inhibited; p53 occupancy at the p21 promoter (ChIP), compound alone [28, 32]: increased p53 occupancy; p53 occupancy at p21 and MDM2 promoters (ChIP) ([28]; irradiated U2OS cells, 4 hrs): reduced p53 occupancy; Effect on TCF1 competition with zinc finger protein [29]: without effect; DNA binding of c-Myc (ChIP) [30]: did not inhibit; p53 accumulation and p21 expression in SJSA versus U2OS [31]: much weaker p53 accumulation and p21 expression; Effect on ZF1-Nluc/ZF2-Cluc complementation readout [3]: did not stimulate readout
